Experimental data published in ChEMBL document CHEMBL3997811.
Active and inactive are the calls of the source. The rule behind the calls is not given here.

How the values were obtained:
[1] = (§1) Antiviral activity against amantadine-resistant Influenza A virus A/California/07/2009 (H1N1) expressing M2 proton channel S31N mutant infected in MDCK cells harboring ST6Gal1 gene assessed as reduction in plaque formation at 10 uM measured after 2 days post infection by crystal violet staining based assay relative to control; assay type: functional; parameters: scale not given: the % may be the effect or the level left
How it was run: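 ST6Gal I-expressing MDCK monolayers infected with ~100 pfu in DMEM/0.5% BSA, 1 h at 4 °C then 1 h at 37 °C; inoculum removed, PBS wash, overlay of DMEM with 1.2% Avicel and NAT (2.0 μg/mL) containing compound at 10 μM; 2-day incubation; plaque formation expressed as percent of DMSO control.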

[2] = tested on: Matrix protein 2 (Influenza A virus (A/Udorn/307/1972(H3N2))), P0DOF8 [S31N]; test: Inhibition of Influenza A virus amantadine-resistant M2 proton channel S31N mutant expressed in Xenopus laevis oocyte at 100 uM at pH 5.5 after 2 mins by two-electrode patch clamp assay relative to control
How it was run: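 Xenopus laevis oocytes microinjected with RNA for AM2-WT or AM2-S31N; channel activated at pH 5.5; two-electrode voltage clamp current recorded after 2 min exposure to 100 μM compound; expressed as percent current inhibition; three repeats on different oocytes, mean reported.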

[3] = tested on: Influenza A virus (A/California/07/2009(H1N1)); test: as §1, with “up to 30” for “at 10”, “based” for “based assay relative to control”; assay type: functional, cell-based
[4] = tested on: Influenza A virus (A/California/07/2009(H1N1)); test: (§2) Antiviral activity against amantadine-resistant Influenza A virus A/California/07/2009 (H1N1) expressing M2 proton channel S31N mutant infected in MDCK cells harboring ST6Gal1 gene assessed as reduction in plaque formation measured after 2 days post infection by crystal violet staining based; assay type: functional, cell-based
[5] = as §2; assay type: functional, cell-based
Influenza A virus = test: Antiviral activity against multidrug-resistant Influenza A virus A/Switzerland/9715293/2013 (H3N2) expressing M2 proton channel S31N mutant infected in MDCK cells harboring ST6Gal1 gene assessed as reduction in plaque formation measured after 2 days post infection by crystal violet staining based; assay type: functional, cell-based
[6] = Antiviral activity against amantadine/oseltamivir-resistant Influenza A virus A/Washington/29/2009 (H1N1) expressing AM2-S31N/neuraminidase-H275Y mutant infected in MDCK cells harboring ST6Gal1 gene assessed as reduction in plaque formation measured after 2 days post infection by crystal violet staining based; assay type: functional, cell-based

| SMILES | Activity [1] | inhibition [2] | Activity [3] | Activity [4] | EC50 [5] | EC50 (Influenza A virus) | EC50 [6] |
| --- | --- | --- | --- | --- | --- | --- | --- |
| COc1ccc(-c2cc(CNC34CC5CC(CC(C5)C3)C4)no2)cn1 | 21.7% | 58% | – | – | – | – | – |
| Clc1cc(-c2cc(CNC34CC5CC(CC(C5)C3)C4)no2)cs1 | 10.9% | 87.9% | – | – | – | – | – |
| CN(C)c1ccc(-c2cc(CNC34CC5CC(CC(C5)C3)C4)no2)cc1 | 35.7% | 83.2% | – | – | – | – | – |
| N#Cc1ccc(-c2cc(CNC34CC5CC(CC(C5)C3)C4)no2)cc1 | 28% | 72.2% | – | – | – | – | – |
| OC12CC3CC(C1)CC(NCc1cc(-c4cc(Cl)sc4Cl)on1)(C3)C2 | 13.7% | 89.9% | inactive | – | – | – | – |
| c1ccc2c(-c3cc(CNC45CC6CC(CC(C6)C4)C5)no3)cccc2c1 | 36.1% | 56.8% | – | – | – | – | – |
| Oc1ccccc1-c1cc(CNC23CC4CC(CC(C4)C2)C3)no1 | 3.4% | 71.5% | – | Dose-dependent effect | 500 nM | – | – |
| COc1ccccc1-c1cc(CNC23CC4CC(CC(C4)C2)C3)no1 | 62.1% | 51.8% | – | – | – | – | – |
| FC(F)(F)Oc1cccc(-c2cc(CNC34CC5CC(CC(C5)C3)C4)no2)c1 | 72.7% | 56.7% | – | – | – | – | – |
| CSc1cccc(-c2cc(CNC34CC5CC(CC(C5)C3)C4)no2)c1 | 56.3% | 69.6% | – | – | – | – | – |
| CS(=O)(=O)c1ccccc1-c1cc(CNC23CC4CC(CC(C4)C2)C3)no1 | 110% | 9.8% | – | – | – | – | – |
| NC(=O)c1ccc(-c2cc(CNC34CC5CC(CC(C5)C3)C4)no2)cc1 | 57.1% | 47.4% | – | – | – | – | – |
| COc1sccc1-c1cc(CNC23CC4CC(CC(C4)C2)C3)no1 | 7.2% | 94.2% | – | – | – | – | – |
| Clc1ccc(-c2cc(CNC34CC5CC(CC(C5)C3)C4)no2)s1 | 0% | 78.8% | – | Dose-dependent effect | – | 200 nM | 200 nM |
| c1ccc(-c2ccc(-c3cc(CNC45CC6CC(CC(C6)C4)C5)no3)cc2)cc1 | 36% | 45.6% | – | – | – | – | – |
| c1ccc(-c2cc(CNC34CC5CC(CC(C5)C3)C4)no2)cc1 | 13.5% | – | – | Dose-dependent effect | 300 nM | – | – |
| CSc1ccccc1-c1cc(CNC23CC4CC(CC(O)(C4)C2)C3)no1 | 9.2% | 90.6% | – | Dose-dependent effect | 1200 nM | – | – |
| OC12CC3CC(C1)CC(NCc1cc(-c4ccccc4Cl)on1)(C3)C2 | 8.3% | 87.1% | – | Dose-dependent effect | 900 nM | – | – |
| Clc1cc(-c2cc(CNC34CC5CC(CC(C5)C3)C4)no2)c(Cl)s1 | 10.1% | 87.7% | – | – | – | – | – |
| COC(=O)c1ccc(-c2cc(CNC34CC5CC(CC(C5)C3)C4)no2)cc1 | 24.1% | 73.6% | – | – | – | – | – |
| c1cncc(-c2cc(CNC34CC5CC(CC(C5)C3)C4)no2)c1 | 105.5% | 53% | – | – | – | – | – |
